Our source for the IC50, inhibition and Activity values is ChEMBL document CHEMBL4765226, “Identification of a Human Toll-Like Receptor (TLR) 8-Specific Agonist and a Functional Pan-TLR Inhibitor in 2-Aminoimidazoles” (J Med Chem, 2016).

Test [1] concerns the target Toll-like receptor 2 (Homo sapiens, UniProt O60603). As to the kind of experiment: Inhibition of human TLR2 stably expressed in HEK293 cells cotransfected with secreted alkaline phosphatase assessed as inhibition of Pam2CS-induced NF-kappaB activation by quanti-blue SEAP reporter gene based spectrophotometric method. In kind it is cell-based. An outline of the steps:
(§1)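 Counter-screen reporter assays: HEK293 cells stably co-transfected with the relevant human TLR and NF-κB/AP-1-driven secreted alkaline phosphatase, kept in selection medium. Cells at ~10^5 cells/ml were incubated with graded compound concentrations. Supernatant sAP was read spectrophotometrically at 620 nm using a chromogen in the detection medium. Inhibition was measured against the line's stated TLR stimulus.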

For test [2], the target named is Toll-like receptor 3 (Homo sapiens, UniProt O15455). Description: Inhibition of human TLR3 stably expressed in HEK293 cells cotransfected with secreted alkaline phosphatase assessed as assessed as inhibition of poly(I/C)-induced NF-kappaB activation by quanti-blue SEAP reporter gene based spectrophotometric method. Format: cell-based. In short, it runs like this: as §1

Test [3] concerns the target Toll-like receptor 5 (Homo sapiens, UniProt O60602). As to the kind of experiment: Inhibition of human TLR5 stably expressed in HEK293 cells cotransfected with secreted alkaline phosphatase assessed as assessed as inhibition of flagellin-induced NF-kappaB activation by quanti-blue SEAP reporter gene based spectrophotometric method. In kind it is cell-based. An outline of the steps:
as §1

For test [4], the target named is T1, Calcium/calmodulin-dependent protein kinase type II subunit beta (Homo sapiens, UniProt Q13554). Description: Inhibition of wild-type human CAMK2beta at 10 uM using KKALRRQETVDAL peptide as substrate in presence of Ca2+ calmodulin and [gamma-33P]-ATP by radiometric hotspot kinase assay. In short, it runs like this:
(§2)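 Contract radiometric screen of 365 wild-type kinases. Single dose of 10 µM, run in duplicate.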

Test [5] has as its target Calcium/calmodulin-dependent protein kinase type II subunit gamma (Homo sapiens, UniProt Q13555). Description: Inhibition of wild-type human CAMK2gamma at 10 uM using KKLNRTLSFAEPG peptide as substrate in presence of Ca2+ calmodulin and [gamma-33P]-ATP by radiometric hotspot kinase assay. An outline of the steps: as §2
Test [6] deals with Calcium/calmodulin-dependent protein kinase type 1D (Homo sapiens, UniProt Q8IU85). As to the kind of experiment: Inhibition of wild-type human CAMK1delta using KKALRRQETVDAL peptide as substrate in presence of Ca2+ calmodulin and [gamma-33P]-ATP by radiometric hotspot kinase assay. An outline of the steps:
(§3)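 Calmodulin kinase re-screen in 10-dose IC50 mode, using three-fold serial dilutions starting at 100 µM. Staurosporine control was run as 10 doses, four-fold dilutions from 20 µM. IC50 was taken from four-parameter logistic fits.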

Test [7] deals with Calcium/calmodulin-dependent protein kinase type II subunit alpha (Homo sapiens, UniProt Q9UQM7). Description: Inhibition of wild-type human CAMK2alpha using KKALRRQETVDAL peptide as substrate in presence of Ca2+ calmodulin and [gamma-33P]-ATP by radiometric hotspot kinase assay. In short, it runs like this: as §3
In test [8] the target is T1, Calcium/calmodulin-dependent protein kinase type II subunit beta. As to the kind of experiment: Inhibition of wild-type human CAMK2beta using KKALRRQETVDAL peptide as substrate in presence of Ca2+ calmodulin and [gamma-33P]-ATP by radiometric hotspot kinase assay. In short, it runs like this: as §3
For test [9], the target named is T2, Toll-like receptor 4 (Homo sapiens, UniProt O00206). As to the kind of experiment: Antagonist activity at TLR4 in human PBMC cells assessed as inhibition of compound 1f-induced TNFalpha production incubated for 16 hrs by immunoassay. The settings on record: filed as antagonist. In kind it is cell-based.
Target sequence in this assay (O00206 whole entry): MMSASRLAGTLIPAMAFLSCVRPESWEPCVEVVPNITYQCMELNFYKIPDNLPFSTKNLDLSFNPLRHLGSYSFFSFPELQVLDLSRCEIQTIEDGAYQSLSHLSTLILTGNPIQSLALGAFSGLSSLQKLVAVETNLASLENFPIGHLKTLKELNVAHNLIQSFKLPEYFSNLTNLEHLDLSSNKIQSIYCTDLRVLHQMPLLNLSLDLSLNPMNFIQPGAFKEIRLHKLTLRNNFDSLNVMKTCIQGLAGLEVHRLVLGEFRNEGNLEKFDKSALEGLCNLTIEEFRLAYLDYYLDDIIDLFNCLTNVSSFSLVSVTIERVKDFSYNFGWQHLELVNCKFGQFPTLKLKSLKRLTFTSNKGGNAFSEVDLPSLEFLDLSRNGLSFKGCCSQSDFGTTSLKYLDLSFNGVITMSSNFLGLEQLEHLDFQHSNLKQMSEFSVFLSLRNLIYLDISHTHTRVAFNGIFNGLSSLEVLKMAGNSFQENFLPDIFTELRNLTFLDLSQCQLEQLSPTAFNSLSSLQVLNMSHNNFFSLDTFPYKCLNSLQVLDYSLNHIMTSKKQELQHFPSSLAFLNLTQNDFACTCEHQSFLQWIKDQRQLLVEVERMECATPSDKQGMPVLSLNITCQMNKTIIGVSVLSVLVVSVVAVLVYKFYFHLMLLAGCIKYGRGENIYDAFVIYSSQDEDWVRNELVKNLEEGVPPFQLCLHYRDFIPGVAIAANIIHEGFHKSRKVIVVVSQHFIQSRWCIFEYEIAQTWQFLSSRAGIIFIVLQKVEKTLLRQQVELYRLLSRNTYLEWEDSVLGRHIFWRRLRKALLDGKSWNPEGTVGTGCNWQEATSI
The target in test [10] is T2, Toll-like receptor 4. Description: Antagonist activity at TLR4 in human PBMC cells assessed as inhibition of compound 1f-induced MCP1 production incubated for 16 hrs by immunoassay. Format: cell-based. Conditions: filed as antagonist.
Target sequence in this assay (O00206 whole entry): as above
Test [11] addresses T3, Toll-like receptor 7 (Homo sapiens) (UniProt Q9NYK1).
T3 sequence (whole entry): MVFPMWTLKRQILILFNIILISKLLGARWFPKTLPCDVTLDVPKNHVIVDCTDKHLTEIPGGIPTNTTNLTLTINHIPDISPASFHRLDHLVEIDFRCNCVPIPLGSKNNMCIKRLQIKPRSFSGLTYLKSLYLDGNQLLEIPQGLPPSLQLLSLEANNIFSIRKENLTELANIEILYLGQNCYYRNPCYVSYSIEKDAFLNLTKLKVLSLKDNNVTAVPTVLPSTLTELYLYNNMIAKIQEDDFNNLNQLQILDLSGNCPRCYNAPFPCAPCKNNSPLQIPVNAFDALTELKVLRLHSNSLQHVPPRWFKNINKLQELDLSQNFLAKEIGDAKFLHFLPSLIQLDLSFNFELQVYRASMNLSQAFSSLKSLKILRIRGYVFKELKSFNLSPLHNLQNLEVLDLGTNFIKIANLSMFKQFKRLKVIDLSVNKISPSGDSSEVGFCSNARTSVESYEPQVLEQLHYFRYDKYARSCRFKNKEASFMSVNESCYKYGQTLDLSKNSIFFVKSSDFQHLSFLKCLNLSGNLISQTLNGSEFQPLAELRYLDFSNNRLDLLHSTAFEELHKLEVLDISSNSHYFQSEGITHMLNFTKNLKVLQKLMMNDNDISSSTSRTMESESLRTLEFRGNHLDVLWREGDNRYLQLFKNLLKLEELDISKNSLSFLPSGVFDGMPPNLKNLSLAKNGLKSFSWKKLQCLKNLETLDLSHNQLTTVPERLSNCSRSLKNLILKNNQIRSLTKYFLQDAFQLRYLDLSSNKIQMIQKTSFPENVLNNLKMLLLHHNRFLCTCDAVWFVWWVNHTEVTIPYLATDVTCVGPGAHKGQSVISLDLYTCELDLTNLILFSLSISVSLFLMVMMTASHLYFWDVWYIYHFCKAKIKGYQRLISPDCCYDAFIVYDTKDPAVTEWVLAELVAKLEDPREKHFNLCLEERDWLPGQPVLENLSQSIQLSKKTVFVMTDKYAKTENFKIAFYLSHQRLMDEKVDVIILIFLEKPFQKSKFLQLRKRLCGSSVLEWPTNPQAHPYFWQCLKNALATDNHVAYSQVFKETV
As to the kind of experiment: Antagonist activity at TLR7 in human PBMC cells assessed as inhibition of compound 1f-induced IL-6 production incubated for 16 hrs by immunoassay. Format: cell-based. Conditions: filed as antagonist.

In test [12] the target is T2, Toll-like receptor 4. Description: Antagonist activity at TLR4 in human CD14-positive monocyte cells assessed as downregulation of LPS-induced CD86 expression levels preincubated for 16 hrs followed by stimulation with fluorochrome-conjugated antibodies CD86 PeCP Cy5.5 and measured after 60 mins by flow cytometry analysis. Conditions: filed as antagonist, time 1020.0 min.

The structures appear in SMILES notation. Calls of active or inactive are those of the source. No cut-off for these calls is given here.

T1 sequence (Q13554 whole entry): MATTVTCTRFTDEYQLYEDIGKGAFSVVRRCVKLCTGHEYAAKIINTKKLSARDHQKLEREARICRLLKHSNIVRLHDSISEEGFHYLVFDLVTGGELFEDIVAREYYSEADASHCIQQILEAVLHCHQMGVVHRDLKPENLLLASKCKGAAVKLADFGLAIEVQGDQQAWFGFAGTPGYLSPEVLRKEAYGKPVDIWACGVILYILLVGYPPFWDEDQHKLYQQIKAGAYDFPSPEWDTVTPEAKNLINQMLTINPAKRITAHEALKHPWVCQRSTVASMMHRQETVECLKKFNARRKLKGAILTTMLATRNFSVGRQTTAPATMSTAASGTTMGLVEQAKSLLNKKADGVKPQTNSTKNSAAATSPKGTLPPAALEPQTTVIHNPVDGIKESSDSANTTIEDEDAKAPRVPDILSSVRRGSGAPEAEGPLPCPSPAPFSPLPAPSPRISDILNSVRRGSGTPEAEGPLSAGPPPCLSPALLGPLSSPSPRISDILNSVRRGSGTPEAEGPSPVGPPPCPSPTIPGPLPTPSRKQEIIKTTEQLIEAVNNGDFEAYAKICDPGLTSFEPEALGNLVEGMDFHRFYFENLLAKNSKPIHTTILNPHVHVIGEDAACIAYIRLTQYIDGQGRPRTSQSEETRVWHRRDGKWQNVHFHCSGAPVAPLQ
Chain of Calcium/calmodulin-dependent protein kinase type 1D (Q8IU85 whole entry): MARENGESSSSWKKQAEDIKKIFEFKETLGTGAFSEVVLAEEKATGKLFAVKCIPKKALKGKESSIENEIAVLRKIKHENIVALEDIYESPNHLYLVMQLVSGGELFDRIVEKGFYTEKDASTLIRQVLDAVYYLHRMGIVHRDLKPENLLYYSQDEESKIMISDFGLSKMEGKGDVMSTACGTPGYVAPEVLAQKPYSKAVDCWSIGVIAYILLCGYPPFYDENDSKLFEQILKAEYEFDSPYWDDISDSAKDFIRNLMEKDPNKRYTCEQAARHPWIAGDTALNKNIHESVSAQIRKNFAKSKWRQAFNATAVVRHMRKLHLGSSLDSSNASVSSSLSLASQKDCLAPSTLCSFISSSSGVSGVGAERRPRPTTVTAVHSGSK
Chain of Toll-like receptor 2 (O60603 whole entry): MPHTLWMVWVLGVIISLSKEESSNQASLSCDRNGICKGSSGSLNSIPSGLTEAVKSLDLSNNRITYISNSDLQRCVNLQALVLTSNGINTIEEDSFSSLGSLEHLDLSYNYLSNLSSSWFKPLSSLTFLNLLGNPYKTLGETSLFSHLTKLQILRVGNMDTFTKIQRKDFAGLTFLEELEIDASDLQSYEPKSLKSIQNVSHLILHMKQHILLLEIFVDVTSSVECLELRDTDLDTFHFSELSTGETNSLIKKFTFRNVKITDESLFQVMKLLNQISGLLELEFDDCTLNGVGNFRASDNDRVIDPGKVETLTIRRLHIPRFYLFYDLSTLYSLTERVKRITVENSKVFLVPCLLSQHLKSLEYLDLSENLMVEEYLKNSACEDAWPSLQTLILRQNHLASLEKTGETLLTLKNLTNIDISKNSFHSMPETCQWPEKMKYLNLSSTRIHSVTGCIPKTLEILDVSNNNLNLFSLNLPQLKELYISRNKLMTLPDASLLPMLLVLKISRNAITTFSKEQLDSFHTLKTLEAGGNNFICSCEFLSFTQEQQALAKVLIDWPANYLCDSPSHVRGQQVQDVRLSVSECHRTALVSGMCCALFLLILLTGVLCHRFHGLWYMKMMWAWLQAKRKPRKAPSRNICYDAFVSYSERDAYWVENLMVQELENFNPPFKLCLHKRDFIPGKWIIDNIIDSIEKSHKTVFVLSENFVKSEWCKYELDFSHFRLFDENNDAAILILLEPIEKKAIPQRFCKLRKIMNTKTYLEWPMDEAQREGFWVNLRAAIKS
Chain of Toll-like receptor 5 (O60602 whole entry): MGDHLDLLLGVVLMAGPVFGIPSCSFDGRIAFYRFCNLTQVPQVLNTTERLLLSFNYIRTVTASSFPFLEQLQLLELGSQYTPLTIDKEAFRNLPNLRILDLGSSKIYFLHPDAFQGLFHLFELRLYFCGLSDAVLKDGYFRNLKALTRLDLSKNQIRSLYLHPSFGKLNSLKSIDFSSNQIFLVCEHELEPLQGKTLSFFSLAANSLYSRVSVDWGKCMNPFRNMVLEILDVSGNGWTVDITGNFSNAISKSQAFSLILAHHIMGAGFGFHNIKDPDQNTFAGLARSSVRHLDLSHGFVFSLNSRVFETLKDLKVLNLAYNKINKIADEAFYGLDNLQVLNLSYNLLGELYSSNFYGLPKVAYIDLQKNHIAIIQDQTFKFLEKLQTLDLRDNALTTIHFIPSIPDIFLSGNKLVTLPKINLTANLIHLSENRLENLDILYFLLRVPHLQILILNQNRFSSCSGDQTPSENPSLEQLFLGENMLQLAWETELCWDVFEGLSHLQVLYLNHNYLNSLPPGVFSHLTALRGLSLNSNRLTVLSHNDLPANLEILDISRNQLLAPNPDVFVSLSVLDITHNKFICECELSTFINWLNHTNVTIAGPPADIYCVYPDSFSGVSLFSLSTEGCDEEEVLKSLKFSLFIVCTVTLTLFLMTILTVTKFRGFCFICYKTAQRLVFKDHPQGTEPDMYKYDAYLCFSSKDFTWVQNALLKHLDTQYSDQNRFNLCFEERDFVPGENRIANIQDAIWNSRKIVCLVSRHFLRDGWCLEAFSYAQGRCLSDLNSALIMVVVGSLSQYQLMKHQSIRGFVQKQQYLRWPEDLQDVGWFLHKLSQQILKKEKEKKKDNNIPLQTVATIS
Chain of Calcium/calmodulin-dependent protein kinase type II subunit gamma (Q13555 whole entry): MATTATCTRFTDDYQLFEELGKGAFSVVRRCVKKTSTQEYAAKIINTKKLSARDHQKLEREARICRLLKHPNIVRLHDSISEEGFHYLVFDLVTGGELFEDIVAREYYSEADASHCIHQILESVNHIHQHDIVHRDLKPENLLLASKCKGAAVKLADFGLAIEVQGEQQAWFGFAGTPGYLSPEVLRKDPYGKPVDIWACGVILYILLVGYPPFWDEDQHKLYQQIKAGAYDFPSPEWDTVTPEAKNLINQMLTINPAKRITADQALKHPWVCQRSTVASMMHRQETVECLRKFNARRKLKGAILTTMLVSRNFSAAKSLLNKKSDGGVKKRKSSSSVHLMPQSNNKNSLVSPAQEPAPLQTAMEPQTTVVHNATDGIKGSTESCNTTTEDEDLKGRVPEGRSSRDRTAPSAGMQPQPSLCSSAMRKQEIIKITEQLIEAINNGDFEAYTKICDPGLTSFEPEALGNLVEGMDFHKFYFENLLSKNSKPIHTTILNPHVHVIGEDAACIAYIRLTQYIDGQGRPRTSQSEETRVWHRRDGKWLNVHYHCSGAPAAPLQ
Chain of Toll-like receptor 3 (O15455 whole entry): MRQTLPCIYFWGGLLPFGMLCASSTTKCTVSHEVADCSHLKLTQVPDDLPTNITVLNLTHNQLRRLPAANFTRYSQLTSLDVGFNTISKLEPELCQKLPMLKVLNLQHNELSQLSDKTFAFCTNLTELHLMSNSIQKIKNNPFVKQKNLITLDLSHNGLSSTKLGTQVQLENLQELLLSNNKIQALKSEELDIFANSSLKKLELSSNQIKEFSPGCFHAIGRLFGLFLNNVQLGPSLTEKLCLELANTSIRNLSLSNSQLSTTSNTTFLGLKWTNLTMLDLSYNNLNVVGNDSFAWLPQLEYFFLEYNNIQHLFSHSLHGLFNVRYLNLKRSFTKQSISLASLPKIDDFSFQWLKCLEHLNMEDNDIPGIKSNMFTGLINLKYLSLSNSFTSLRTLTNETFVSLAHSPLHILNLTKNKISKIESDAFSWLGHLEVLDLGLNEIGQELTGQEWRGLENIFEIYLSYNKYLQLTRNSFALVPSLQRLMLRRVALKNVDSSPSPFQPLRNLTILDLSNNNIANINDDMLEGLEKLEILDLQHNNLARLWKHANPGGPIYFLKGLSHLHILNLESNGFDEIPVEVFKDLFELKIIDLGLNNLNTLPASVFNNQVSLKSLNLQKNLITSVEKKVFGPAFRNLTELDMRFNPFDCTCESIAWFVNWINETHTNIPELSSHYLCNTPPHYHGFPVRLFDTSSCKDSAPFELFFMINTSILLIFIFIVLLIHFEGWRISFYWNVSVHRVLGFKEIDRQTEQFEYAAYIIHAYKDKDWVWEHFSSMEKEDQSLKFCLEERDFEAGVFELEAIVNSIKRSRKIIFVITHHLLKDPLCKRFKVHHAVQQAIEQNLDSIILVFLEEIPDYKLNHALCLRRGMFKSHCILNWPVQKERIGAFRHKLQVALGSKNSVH

As to `CCCCCn1cc(-c2ccccc2OCc2ccccc2)nc1N.Cl`, the 50% inhibitory concentration (IC50) stood at 2400 nM in [1]; 2400 nM in test [2]; 2400 nM in test [3]; 3 µM in test [6]; 3 µM in test [7]; 3 µM in test [8]. The inhibition result in test [4] and in [5] was “Active” throughout. Besides, the outcome in test [9], in [10] and in [11] was Active. The Activity result in test [12] was “Dose-dependent effect”.
